Data set [1] concerns MV4-11. In words: Induction of apoptosis in human MV4-11 cells assessed as late apoptotic cells at 1 uM after 24 hrs by annexin V-FITC/propidium iodide staining-based flow cytometric method (reference value: 2.54%). The format is functional.
Data set [2] has as its system MV4-11. In words: Induction of apoptosis in human MV4-11 cells assessed as late apoptotic cells at 0.2 uM after 24 hrs by annexin V-FITC/propidium iodide staining-based flow cytometric method (reference value: 2.54%). The format is functional. (A flow cytometer gives signals particle by particle.)
The subject of another data set is Lymphocyte. In words: Cytotoxicity against human lymphocytes assessed as decrease in cell viability after 72 hrs by MTT assay. The data set is classed as cell-based. On the technique in general: Tetrazolium assays rely on reduction of a dye to a coloured formazan, in cell work by metabolically active cells.
The test system of data set [3] is MV4-11. In words: Induction of apoptosis in human MV4-11 cells at 2 uM after 24 hrs by annexin V-FITC/propidium iodide staining-based flow cytometric method. The data set is classed as functional, cell-based.
Data set [4] is described as follows: Terminal half life in rat liver microsomes by LC-MS/MS analysis. The format is ADME, microsome. The settings on record: read-out: beta t1/2 (converted). The essentials:
(§1)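 Metabolic stability measured by incubating compound in human, rat, mouse, dog and monkey liver microsomes. Terminal t1/2 determined.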
In general terms: Liver microsomes are a subcellular fraction often used to study metabolism.

Data set [5] is described as follows: Terminal half life in mouse liver microsomes by LC-MS/MS analysis. The format is ADME, microsome. The settings on record: read-out: beta t1/2 (converted). The procedure, abridged: as §1
A further data set concerns Mus musculus. In words: Toxicity in nu/nu mouse xenografted with human MV4-11 cells assessed as body weight loss at 15 to 40 mg/kg, iv qd administered for 21 days measuring during compound dosing. Conditions: in vivo, 504 h. The data set is classed as organism-based. The procedure, abridged:
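Female nu/nu mice carried established MV4-11 xenografts. Once tumors reached 200 mm3, mice were grouped and given compound or vehicle by intravenous injection once daily at 15, 30 or 40 mg/kg/d for 21 days. A Cytarabine arm received 50 mg/kg/d iv. Body weight was tracked during dosing and expressed relative to initial weight set as 100%.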

The test system of data set [6] is MV4-11. In words: Antitumor activity against human MV4-11 cells xenografted in nu/nu mouse assessed as tumor regression at 15 mg/kg, iv qd measured on day 21 relative to vehicle-treated control. The data set is classed as functional.
Data set [7] has as its system MV4-11. In words: Induction of apoptosis in human MV4-11 cells assessed as late apoptotic cells at 2 uM after 24 hrs by annexin V-FITC/propidium iodide staining-based flow cytometric method (reference value: 2.54%). The data set is classed as functional.
Data set [8] concerns HCT-116. In words: Cell cycle arrest in human HCT116 cells assessed as accumulation at G2/M phase at 0.1 to 1 uM after 24 hrs by propidium iodide/BrdU staining-based flow cytometric method. The format is functional. The essentials: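 Cells treated with compound for 24 h, then fixed. Double-stained with propidium iodide and BrdU for flow cytometric analysis of cell cycle distribution.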

Data set [9] deals with Cyclin-dependent kinase 4/cyclin D1 (Homo sapiens, UniProt P11802). In words: Inhibition of human CDK4/Cyclin D1 using RB protein as substrate preincubated for 20 mins followed by [gamma-33P]-ATP addition measure after 120 mins by filter binding method. The data set is classed as protein-complex assay. The procedure, abridged:
(§2)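 Compound preincubated with kinase 20 min at room temperature. Reaction started with 10 μM [γ-33P]ATP and run 120 min at 25°C. Filter-binding read-out, curve-fitted IC50; mean ± SD of three independent experiments.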

In data set [10] the test system is HCT-116. In words: Growth inhibition of human HCT116 cells after 72 hrs by CellTiter-Glo assay. The data set is classed as functional. Conditions: HCT-116, 72 h.
Data set [11] deals with Receptor-type tyrosine-protein kinase FLT3 (Homo sapiens) (UniProt P36888). In words: Inhibition of FLT3 phosphorylation in human MV4-11 cells assessed as decrease in ERK phosphorylation at 0.02 to 1 uM after 24 hrs by Western blot analysis. The format is cell-based. The essentials:
(§3)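 MV4-11 cells treated with increasing concentrations of compound for 24 h. Lysates immunoblotted for phosphorylated FLT3, STAT5, ERK, AKT and Rb.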

Data set [12] has as its system MV4-11. In words: Induction of apoptosis in human MV4-11 cells assessed as late apoptotic cells at 0.5 uM after 24 hrs by annexin V-FITC/propidium iodide staining-based flow cytometric method (reference value: 2.54%). The format is functional.
Data set [13] has as its system MV4-11. In words: Induction of apoptosis in human MV4-11 cells assessed as early apoptotic cells at 0.2 uM after 24 hrs by annexin V-FITC/propidium iodide staining-based flow cytometric method (reference value: 3.54%). The data set is classed as functional.
A short description of data set [14]: Terminal half life in cynomolgus monkey liver microsomes by LC-MS/MS analysis. The format is ADME, Macaca fascicularis, microsome. The settings on record: read-out: beta t1/2 (converted). The procedure, abridged: as §1
Data set [15] has as its system MV4-11. In words: Induction of apoptosis in human MV4-11 cells assessed as early apoptotic cells at 2 uM after 24 hrs by annexin V-FITC/propidium iodide staining-based flow cytometric method (reference value: 3.54%). The data set is classed as functional.
Data set [16] has as its system MV4-11. In words: Antitumor activity against human MV4-11 cells xenografted in nu/nu mouse assessed as tumor regression at 30 mg/kg, iv qd measured on day 21 relative to vehicle-treated control. The data set is classed as functional.
The nature of data set [17]: Terminal half life in dog liver microsomes by LC-MS/MS analysis. The data set is classed as ADME, Canis lupus familiaris, microsome. Conditions: read-out: beta t1/2 (converted). The procedure, abridged:
as §1

The subject of the next data set is RS4-11. In words: Growth inhibition of human RS4:11 cells after 72 hrs by CellTiter-Glo assay. The format is functional. Conditions: RS4-11, 72 h.
The test system of another data set is MCF7. In words: Growth inhibition of human MCF7 cells after 72 hrs by CellTiter-Glo assay. The format is functional. The settings on record: MCF7, 72 h.
For the next data set, the species on record is Homo sapiens. In words: Inhibition of CDK in human MV4-11 cells assessed as decrease in Rb phosphorylation at Ser807/811 after 24 hrs by Western blot analysis. The data set is classed as cell-based. The procedure, abridged:
as §3

The target of another data set is CDK6/cyclin D1 (Homo sapiens, UniProt Q00534). In words: Inhibition of human CDK6/Cyclin D1 using RB protein as substrate preincubated for 20 mins followed by [gamma-33P]-ATP addition measure after 120 mins by filter binding method. The format is protein-complex assay. The essentials:
as §2

Calls of active or inactive are those of the source. The rule behind the calls is not given here.

Sequence of Receptor-type tyrosine-protein kinase FLT3 (Homo sapiens) (P36888 whole entry): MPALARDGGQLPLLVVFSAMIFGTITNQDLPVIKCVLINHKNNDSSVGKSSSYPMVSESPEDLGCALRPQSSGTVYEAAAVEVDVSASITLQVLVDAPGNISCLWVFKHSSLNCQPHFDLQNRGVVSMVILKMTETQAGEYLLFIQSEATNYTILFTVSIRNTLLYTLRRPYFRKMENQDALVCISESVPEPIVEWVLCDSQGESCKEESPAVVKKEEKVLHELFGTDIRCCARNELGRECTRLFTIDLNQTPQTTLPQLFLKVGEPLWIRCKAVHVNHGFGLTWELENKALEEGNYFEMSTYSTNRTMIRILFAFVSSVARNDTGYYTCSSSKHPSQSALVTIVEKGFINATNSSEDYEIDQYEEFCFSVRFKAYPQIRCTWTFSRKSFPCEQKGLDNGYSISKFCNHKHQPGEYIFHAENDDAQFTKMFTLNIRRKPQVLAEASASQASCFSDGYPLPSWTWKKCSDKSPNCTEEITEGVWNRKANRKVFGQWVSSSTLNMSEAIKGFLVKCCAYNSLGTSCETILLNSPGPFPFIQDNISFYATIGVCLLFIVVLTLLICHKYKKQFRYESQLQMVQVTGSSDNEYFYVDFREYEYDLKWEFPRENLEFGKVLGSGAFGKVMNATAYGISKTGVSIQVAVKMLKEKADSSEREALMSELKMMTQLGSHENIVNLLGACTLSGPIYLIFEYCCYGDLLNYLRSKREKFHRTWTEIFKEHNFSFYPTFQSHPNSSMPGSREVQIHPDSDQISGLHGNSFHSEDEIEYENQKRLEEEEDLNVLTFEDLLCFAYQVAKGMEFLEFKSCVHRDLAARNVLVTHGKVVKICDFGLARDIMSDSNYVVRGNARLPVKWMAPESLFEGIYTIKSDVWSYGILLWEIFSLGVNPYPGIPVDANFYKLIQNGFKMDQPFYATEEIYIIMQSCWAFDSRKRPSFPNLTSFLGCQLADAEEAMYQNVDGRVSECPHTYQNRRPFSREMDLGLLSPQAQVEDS
Sequence of CDK6/cyclin D1 (P24385 whole entry): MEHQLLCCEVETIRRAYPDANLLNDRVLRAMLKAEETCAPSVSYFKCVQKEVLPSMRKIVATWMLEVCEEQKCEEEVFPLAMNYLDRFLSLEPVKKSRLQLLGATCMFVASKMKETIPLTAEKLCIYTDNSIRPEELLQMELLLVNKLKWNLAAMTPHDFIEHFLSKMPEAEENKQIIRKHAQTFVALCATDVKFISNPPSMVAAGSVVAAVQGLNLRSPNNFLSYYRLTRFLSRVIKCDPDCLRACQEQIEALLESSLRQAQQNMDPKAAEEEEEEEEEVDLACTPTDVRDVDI
Sequence of CDK6/cyclin D1 (Q00534 whole entry): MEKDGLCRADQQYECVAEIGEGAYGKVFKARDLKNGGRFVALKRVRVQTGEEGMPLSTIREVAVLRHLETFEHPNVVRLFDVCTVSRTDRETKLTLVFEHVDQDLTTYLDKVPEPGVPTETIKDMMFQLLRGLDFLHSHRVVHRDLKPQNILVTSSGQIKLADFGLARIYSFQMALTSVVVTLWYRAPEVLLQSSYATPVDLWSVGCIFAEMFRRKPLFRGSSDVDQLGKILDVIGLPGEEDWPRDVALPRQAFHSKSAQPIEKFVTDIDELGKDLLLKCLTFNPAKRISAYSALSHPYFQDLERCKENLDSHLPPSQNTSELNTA
Sequence of Cyclin-dependent kinase 4/cyclin D1 (P11802 whole entry): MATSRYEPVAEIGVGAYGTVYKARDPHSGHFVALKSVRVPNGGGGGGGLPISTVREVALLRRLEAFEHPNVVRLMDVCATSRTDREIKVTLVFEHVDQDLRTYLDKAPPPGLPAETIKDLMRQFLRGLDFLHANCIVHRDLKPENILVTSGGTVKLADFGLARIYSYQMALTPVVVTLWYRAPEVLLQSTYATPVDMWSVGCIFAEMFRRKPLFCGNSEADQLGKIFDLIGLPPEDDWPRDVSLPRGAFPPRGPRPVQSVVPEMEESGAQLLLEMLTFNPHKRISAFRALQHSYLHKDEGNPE
Sequence of Cyclin-dependent kinase 4/cyclin D1 (P24385 whole entry, further chain): as the sequence (P24385 whole entry) above

The IC50 is the midpoint of a concentration-inhibition curve. For orientation: GI50 means the concentration giving 50% growth inhibition. For the molecule `CN1CCN(Cc2ccc(NC(=O)c3n[nH]cc3Nc3ncnc4[nH]ccc34)cc2)CC1`, the Activity in the data set on MV4-11 [1] is 14.79%; in the data set with MV4-11 [2], 9.33%; in the data set with MV4-11 [3] it was “Dose-dependent effect”; with Mus musculus, “Non-Toxic”; in the data set with MV4-11 [6], -6.11%; in the data set with MV4-11 [7], 24.17%. Further, the Activity in the data set on MV4-11 [12] stood at 13.44%; in the data set with MV4-11 [13], 15.02%; with MV4-11 [15] it was 54.13%; in the data set with MV4-11 [16], 78.95%. For the same molecule, the IC50 with Lymphocyte worked out at 492 nM; in data set [9], 0.85 nM; at CDK6/cyclin D1, 1.96 nM. Further, the half-life in data set [4] is 61.9 min; in data set [5], 39.6 min; in [14] it was 51.3 min; in data set [17], 15.4 min. For the same molecule, the result with HCT-116 [8] was Active. The results for the GI50 in the data set on HCT-116 [10], in the data set with RS4-11 and in the data set on MCF7 were 90 nM, 50 nM and 2840 nM, respectively. Also, in [11], the inhibition result is “Active”. Also, in the data set listed under Homo sapiens, the inhibition result was “Dose-dependent effect”.

(Values after ChEMBL document CHEMBL4052828, “Discovery of 4-((7H-Pyrrolo[2,3-d]pyrimidin-4-yl)amino)-N-(4-((4-methylpiperazin-1-yl)methyl)phenyl)-1H-pyrazole-3-carboxamide (FN-1501), an FLT3- and CDK-Kinase Inhibitor with Potentially High Efficiency against Acute Myelocytic Leukemia” (J Med Chem, 2018).)
